From ChEMBL document CHEMBL1949585, “Design, synthesis and evaluation of telomerase inhibitory, hTERT repressing, and anti-proliferation activities of symmetrical 1,8-disubstituted amidoanthraquinones” (Eur J Med Chem, 2012)
Activity calls are given as the source filed them. No cut-off for these calls is given here.

Columns and labels:
[1] = Cytotoxicity against human H1299 cells assessed as cell growth at 1 uM after 48 hrs by MTT assay; type: functional; conditions: NCI-H1299, 48 h, read-out: Activity
Procedure, shortened: (§1)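 H1299 non-small lung cancer cells were grown in RPMI 1640 with 10% FBS and penicillin/streptomycin at 37 °C in 5% CO2. About 2×10³ cells were seeded per well and held 24 h, then washed with PBS and given fresh medium. Compound, freshly dissolved in DMSO and diluted in complete medium, was added for 48 h. MTT was read at 550 nm after SDS/DMF lysis at 37 °C for 16 h. Values are from three experiments, untreated = 100%, ±SD.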

[2] = Cytotoxicity against human H1299 cells assessed as cell growth at 100 uM after 48 hrs by MTT assay; type: functional; conditions: NCI-H1299, 48 h, read-out: Activity; procedure, shortened: as §1
[3] = Inhibition of human TERT expression in H1299 cells at 1 uM after 24 hrs by secreted alkaline phosphatase reporter gene assay relative to control; values are per cent of control; conditions: NCI-H1299
[4] = Cytotoxicity against human H1299 cells assessed as cell growth at 10 uM after 48 hrs by MTT assay; type: functional; conditions: NCI-H1299, 48 h, read-out: Activity; procedure, shortened: as §1
[5] = Inhibition of human TERT expression in H1299 cells at 10 uM after 24 hrs by secreted alkaline phosphatase reporter gene assay relative to control; values are per cent of control; conditions: NCI-H1299
[6] = Inhibition of human TERT expression in H1299 cells at 100 uM after 24 hrs by secreted alkaline phosphatase reporter gene assay relative to control; values are per cent of control; conditions: NCI-H1299
[7] = (§2) Inhibition of human telomerase in H1299 cell lysate compound incubated for 5 mins prior to telomerase extension by PCR-based telomeric repeat amplification protocol assay; type: cell-free
Procedure, shortened: (§3)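 TRAP assay on telomerase-active H1299 cell extracts, with RNase A-treated extract as the negative control. Compound was preincubated with extract for 5 min at room temperature before the telomerase extension and PCR amplification. The initial screen used 10 µM, and IC50 came from a dose series.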

H1299 [8] = experiment: as §2; type: cell-free; procedure, shortened: as §3
H1299 [9] = experiment: Inhibition of human telomerase in H1299 cell lysate at 10 uM by PCR-based telomeric repeat amplification protocol assay; type: cell-free; procedure, shortened: as §3
H1299 [10] = experiment: Inhibition of human telomerase in H1299 cell lysate compound incubated post-telomerase extension by PCR-based telomeric repeat amplification protocol assay; type: cell-free
Procedure, shortened: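 Modified TRAP assay (TRAP-M) to test for interference with Taq polymerase. Compound was added to H1299 extract reactions right after the telomerase extension step and before PCR amplification.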

O=C1c2c(O)ccc(O)c2C(=O)c2c(NCCNCCO)ccc(NCCNCCO)c21 [MITOXANTRONE]
growth at 1 µM [1]: 23% | growth at 100 µM [2]: 0% | level, % of control [3]: 20% | growth at 10 µM [4]: 0% | level, % of control [5]: 9% | level, % of control [6]: 7%

COC(=O)[C@@H](NCC(=O)Nc1cccc2c1C(=O)c1c(NC(=O)CN[C@H](C(=O)OC)c3ccccc3)cccc1C2=O)c1ccccc1
growth at 1 µM [1]: 77% | growth at 100 µM [2]: 18% | level, % of control [3]: 97% | growth at 10 µM [4]: 59% | level, % of control [5]: 74% | level, % of control [6]: 42%

O=C(CCNCc1cc(F)cc(F)c1)Nc1cccc2c1C(=O)c1c(NC(=O)CCNCc3cc(F)cc(F)c3)cccc1C2=O
growth at 1 µM [1]: 93% | growth at 100 µM [2]: 6% | level, % of control [3]: 98% | growth at 10 µM [4]: 87% | level, % of control [5]: 100% | level, % of control [6]: 3%

CCCN(CCC)CC(=O)Nc1cccc2c1C(=O)c1c(NC(=O)CN(CCC)CCC)cccc1C2=O
growth at 1 µM [1]: 90% | growth at 100 µM [2]: 66% | level, % of control [3]: 105% | growth at 10 µM [4]: 76% | level, % of control [5]: 101% | level, % of control [6]: 94%

COC(=O)[C@@H]1CCCN1CC(=O)Nc1cccc2c1C(=O)c1c(NC(=O)CN3CCC[C@H]3C(=O)OC)cccc1C2=O
growth at 1 µM [1]: 88% | growth at 100 µM [2]: 93% | level, % of control [3]: 87% | growth at 10 µM [4]: 104% | level, % of control [5]: 59% | level, % of control [6]: 8%

CCNCC(=O)Nc1cccc2c1C(=O)c1c(NC(=O)CNCC)cccc1C2=O
growth at 1 µM [1]: 106% | growth at 100 µM [2]: 17% | level, % of control [3]: 103% | growth at 10 µM [4]: 87% | level, % of control [5]: 92% | level, % of control [6]: 2%

CN(C)CCCNCCC(=O)Nc1cccc2c1C(=O)c1c(NC(=O)CCNCCCN(C)C)cccc1C2=O
growth at 1 µM [1]: 122% | growth at 100 µM [2]: 21% | level, % of control [3]: 95% | growth at 10 µM [4]: 105% | level, % of control [5]: 95% | level, % of control [6]: 20%

CC(C)NCC(=O)Nc1cccc2c1C(=O)c1c(NC(=O)CNC(C)C)cccc1C2=O
growth at 1 µM [1]: 89% | growth at 100 µM [2]: 14% | level, % of control [3]: 103% | growth at 10 µM [4]: 86% | level, % of control [5]: 101% | level, % of control [6]: 35%

COC(=O)[C@@H](NCC(=O)Nc1cccc2c1C(=O)c1c(NC(=O)CN[C@H](C(=O)OC)C(C)C)cccc1C2=O)C(C)C
growth at 1 µM [1]: 99% | growth at 100 µM [2]: 86% | level, % of control [3]: 100% | growth at 10 µM [4]: 90% | level, % of control [5]: 49% | level, % of control [6]: 0%

COC(=O)[C@H](COC(C)(C)C)NCC(=O)Nc1cccc2c1C(=O)c1c(NC(=O)CN[C@@H](COC(C)(C)C)C(=O)OC)cccc1C2=O
growth at 1 µM [1]: 127% | growth at 100 µM [2]: 91% | level, % of control [3]: 98% | growth at 10 µM [4]: 128% | level, % of control [5]: 94% | level, % of control [6]: 98%

COC(=O)[C@@H](C)NCC(=O)Nc1cccc2c1C(=O)c1c(NC(=O)CN[C@H](C)C(=O)OC)cccc1C2=O
growth at 1 µM [1]: 56% | growth at 100 µM [2]: 10% | level, % of control [3]: 83% | growth at 10 µM [4]: 50% | level, % of control [5]: 74% | level, % of control [6]: 66%

COC(=O)CN(C)CC(=O)Nc1cccc2c1C(=O)c1c(NC(=O)CN(C)CC(=O)OC)cccc1C2=O
growth at 1 µM [1]: 71% | growth at 100 µM [2]: 46% | level, % of control [3]: 106% | growth at 10 µM [4]: 88% | level, % of control [5]: 95% | level, % of control [6]: 73%

COC(=O)[C@H](C)NCC(=O)Nc1cccc2c1C(=O)c1c(NC(=O)CN[C@@H](C)C(=O)OC)cccc1C2=O
growth at 1 µM [1]: 98% | growth at 100 µM [2]: 96% | level, % of control [3]: 99% | growth at 10 µM [4]: 104% | level, % of control [5]: 93% | level, % of control [6]: 67%

CCN(CC)CCC(=O)Nc1cccc2c1C(=O)c1c(NC(=O)CCN(CC)CC)cccc1C2=O
growth at 1 µM [1]: 97% | growth at 100 µM [2]: 4% | level, % of control [3]: 99% | growth at 10 µM [4]: 30% | level, % of control [5]: 35% | level, % of control [6]: 0%

COc1cccc2c1C(=O)c1c(O)c3c(c(O)c1C2=O)C[C@@](O)(C(=O)CO)C[C@@H]3O[C@H]1C[C@H](N)[C@H](O)[C@H](C)O1 [DOXORUBICIN]
growth at 1 µM [1]: 17% | growth at 100 µM [2]: 0% | level, % of control [3]: 33% | growth at 10 µM [4]: 0% | level, % of control [5]: 13% | level, % of control [6]: 5%

COC(=O)[C@H](NCC(=O)Nc1cccc2c1C(=O)c1c(NC(=O)CN[C@@H](C(=O)OC)C(C)C)cccc1C2=O)C(C)C
growth at 1 µM [1]: 88% | growth at 100 µM [2]: 58% | level, % of control [3]: 91% | growth at 10 µM [4]: 80% | level, % of control [5]: 95% | level, % of control [6]: 45%

CC(C)CNCCC(=O)Nc1cccc2c1C(=O)c1c(NC(=O)CCNCC(C)C)cccc1C2=O
growth at 1 µM [1]: 73% | growth at 100 µM [2]: 0% | level, % of control [3]: 96% | growth at 10 µM [4]: 4% | level, % of control [5]: 29% | level, % of control [6]: 0%

COC(=O)[C@H](CCSC)NCC(=O)Nc1cccc2c1C(=O)c1c(NC(=O)CN[C@@H](CCSC)C(=O)OC)cccc1C2=O
growth at 1 µM [1]: 99% | growth at 100 µM [2]: 60% | level, % of control [3]: 105% | growth at 10 µM [4]: 78% | level, % of control [5]: 94% | level, % of control [6]: 24%

CCN(C)CCC(=O)Nc1cccc2c1C(=O)c1c(NC(=O)CCN(C)CC)cccc1C2=O
growth at 1 µM [1]: 96% | growth at 100 µM [2]: 12% | level, % of control [3]: 110% | growth at 10 µM [4]: 23% | level, % of control [5]: 19% | level, % of control [6]: 0%

CNCCC(=O)Nc1cccc2c1C(=O)c1c(NC(=O)CCNC)cccc1C2=O
growth at 1 µM [1]: 117% | growth at 100 µM [2]: 33% | level, % of control [3]: 101% | growth at 10 µM [4]: 107% | level, % of control [5]: 97% | level, % of control [6]: 22%

CCCN(C)CC(=O)Nc1cccc2c1C(=O)c1c(NC(=O)CN(C)CCC)cccc1C2=O
growth at 1 µM [1]: 108% | growth at 100 µM [2]: 97% | level, % of control [3]: 85% | growth at 10 µM [4]: 108% | level, % of control [5]: 87% | level, % of control [6]: 45%

CC(C)CNCC(=O)Nc1cccc2c1C(=O)c1c(NC(=O)CNCC(C)C)cccc1C2=O
growth at 1 µM [1]: 53% | growth at 100 µM [2]: 28% | level, % of control [3]: 110% | growth at 10 µM [4]: 44% | level, % of control [5]: 86% | level, % of control [6]: 77%

CC(C)NCCC(=O)Nc1cccc2c1C(=O)c1c(NC(=O)CCNC(C)C)cccc1C2=O
growth at 1 µM [1]: 101% | IC50 [7]: 3000 nM | inhibition (H1299 [8]): Dose-dependent effect | growth at 100 µM [2]: 14% | inhibition (H1299 [9]): Active | level, % of control [3]: 106% | inhibition (H1299 [10]): Dose-dependent effect | growth at 10 µM [4]: 29% | level, % of control [5]: 16% | level, % of control [6]: 0%

CC(C)(C)OC(=O)NCCNCCC(=O)Nc1cccc2c1C(=O)c1c(NC(=O)CCNCCNC(=O)OC(C)(C)C)cccc1C2=O
growth at 1 µM [1]: 82% | growth at 100 µM [2]: 11% | level, % of control [3]: 100% | growth at 10 µM [4]: 78% | level, % of control [5]: 84% | level, % of control [6]: 33%

CN(C)CCC(=O)Nc1cccc2c1C(=O)c1c(NC(=O)CCN(C)C)cccc1C2=O
growth at 1 µM [1]: 93% | growth at 100 µM [2]: 11% | level, % of control [3]: 87% | growth at 10 µM [4]: 24% | level, % of control [5]: 20% | level, % of control [6]: 0%

CCCN(CCC)CCC(=O)Nc1cccc2c1C(=O)c1c(NC(=O)CCN(CCC)CCC)cccc1C2=O
growth at 1 µM [1]: 94% | growth at 100 µM [2]: 22% | level, % of control [3]: 100% | growth at 10 µM [4]: 99% | level, % of control [5]: 100% | level, % of control [6]: 4%

CN(C)CC(=O)Nc1cccc2c1C(=O)c1c(NC(=O)CN(C)C)cccc1C2=O
growth at 1 µM [1]: 72% | growth at 100 µM [2]: 57% | level, % of control [3]: 93% | growth at 10 µM [4]: 61% | level, % of control [5]: 96% | level, % of control [6]: 84%

O=C(CNCc1cccc(C(F)(F)F)c1)Nc1cccc2c1C(=O)c1c(NC(=O)CNCc3cccc(C(F)(F)F)c3)cccc1C2=O
growth at 1 µM [1]: 97% | growth at 100 µM [2]: 93% | level, % of control [3]: 75% | growth at 10 µM [4]: 93% | level, % of control [5]: 84% | level, % of control [6]: 33%

CCN(C)CC(=O)Nc1cccc2c1C(=O)c1c(NC(=O)CN(C)CC)cccc1C2=O
growth at 1 µM [1]: 100% | growth at 100 µM [2]: 73% | level, % of control [3]: 102% | growth at 10 µM [4]: 101% | level, % of control [5]: 95% | level, % of control [6]: 20%

COC(=O)[C@H](CC(C)C)NCC(=O)Nc1cccc2c1C(=O)c1c(NC(=O)CN[C@@H](CC(C)C)C(=O)OC)cccc1C2=O
growth at 1 µM [1]: 112% | growth at 100 µM [2]: 96% | level, % of control [3]: 101% | growth at 10 µM [4]: 102% | level, % of control [5]: 101% | level, % of control [6]: 88%
